Reference: ChEMBL document CHEMBL4392826, “Prototyping kinase inhibitor-cytotoxin anticancer mutual prodrugs activated by tumour hypoxia: A chemical proof of concept study” (Bioorg Med Chem Lett, 2019)

Tests used:
SW-620 [1] = assay: Cytotoxicity against human SW620 cells incubated for 4 hrs under hypoxic condition followed by compound washout and measured after 5 days by SRB assay; assay type: functional, cell-based
In short: (§1)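 Antiproliferative IC50 in MDA-MB-468 triple-negative breast or SW620 colon cancer cells, exposed under aerobic or anoxic conditions; mean ± std dev, n = 3.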

SW-620 [2] = assay: Cytotoxicity against human SW620 cells incubated for 4 hrs under aerobic condition followed by compound washout and measured after 5 days by SRB assay; assay type: cell-based; in short: as §1
SW-620 [3] = assay: Selectivity ratio of IC50 for human SW620 cells under aerobic condition to IC50 for human SW620 cells under hypoxic condition
In short: (§2)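 Hypoxic cytotoxicity ratio: aerobic IC50 divided by anoxic IC50 in the same cell line (MDA-MB-468 or SW620).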

MDA-MB-468 [4] = assay: Cytotoxicity against human MDA-MB-468 cells incubated for 4 hrs under aerobic condition followed by compound washout and measured after 5 days by SRB assay; assay type: cell-based; in short: as §1
MDA-MB-468 [5] = assay: Selectivity ratio of IC50 for human MDA-MB-468 cells under aerobic condition to IC50 for human MDA-MB-468 cells under hypoxic condition; in short: as §2
MDA-MB-468 [6] = assay: Cytotoxicity against human MDA-MB-468 cells incubated for 4 hrs under hypoxic condition followed by compound washout and measured after 5 days by SRB assay; assay type: functional, cell-based; in short: as §1
[7] = Electrochemical behavior of the compound assessed as one-elctron reduction potential at 50 uM in pH 7 deaerated phosphate buffered by pulse radiolysis
[8] = Ratio of test compound IC50 to floxuridine IC50 for human SW620 cells incubated for 4 hrs under aerobic condition followed by compound washout and measured after 5 days by SRB assay; assay type: ADME, cell-based, SW-620; details: read-out: Ratio IC50
In short: (§3)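 Deactivation ratio: aerobic antiproliferative IC50 of the prodrug divided by aerobic IC50 of the parent cytotoxin control (floxuridine). IC50 values were means ± std dev, n = 3, determined in MDA-MB-468 triple-negative breast or SW620 colon cancer cells.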

[9] = Ratio of test compound IC50 to floxuridine IC50 for human MDA-MB-468 cells incubated for 4 hrs under aerobic condition followed by compound washout and measured after 5 days by SRB assay; assay type: ADME, cell-based; details: read-out: Ratio IC50; in short: as §3
[10] = Aqueous solubility of the compound; assay type: physicochemical; details: buffer
[11] = Ratio of test compound IC50 to melphalan IC50 for human MDA-MB-468 cells incubated for 4 hrs under aerobic condition followed by compound washout and measured after 5 days by SRB assay; assay type: ADME, cell-based; details: read-out: Ratio IC50
In short: (§4)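 Deactivation ratio: aerobic IC50 of the prodrug divided by the aerobic IC50 of the parent control cytotoxin, in the same cell line (MDA-MB-468 or SW620).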

[12] = Ratio of test compound IC50 to melphalan IC50 for human SW620 cells incubated for 4 hrs under aerobic condition followed by compound washout and measured after 5 days by SRB assay; assay type: ADME, cell-based, SW-620; details: read-out: Ratio IC50; in short: as §4
[13] = Electrochemical behavior of the compound assessed as one-elctron reduction potential at 0.42 uM in tert-butanol by pulse radiolysis

Row | SMILES | IC50 (SW-620 [1]) [µM] | IC50 (SW-620 [2]) [µM] | Ratio IC50 (SW-620 [3]) | IC50 (MDA-MB-468 [4]) [µM] | Ratio IC50 (MDA-MB-468 [5]) | IC50 (MDA-MB-468 [6]) [µM] | Activity [7] [mV] | selectivity ratio at 4 h [8] | selectivity ratio at 4 h [9] | solubility [10] | selectivity ratio at 4 h [11] | selectivity ratio at 4 h [12] | Activity [13] [mV]
1 | Nc1n[n+]([O-])c2ccccc2[n+]1[O-] [TIRAPAZAMINE] | 1.2 | 91 | 76 | 105 | 81 | 1.3 |  |  |  |  |  |  | 
2 | Cc1cc(C)c(/C=C(\C(=O)OC[C@H]2O[C@@H](n3cc(F)c(=O)[nH]c3=O)C[C@@H]2O)c2ccccc2[N+](=O)[O-])[nH]1 | 14 | 18.7 | 1.3 | 83.9 | <1 | 248 | -509 | 19.4 | 3.1 |  |  |  | 
3 | Cc1cc(C)c(/C=C(\C(=O)Nc2ccc(N(CCCl)CCCl)cc2)c2ccccc2[N+](=O)[O-])[nH]1 | 12.7 | 11.5 | <1 | 8.31 | 1.1 | 7.38 |  |  |  | Insoluble | 8.3 | 6.3 | 
4 | O=c1[nH]c(=O)n([C@H]2C[C@H](O)[C@@H](CO)O2)cc1F [FLOXURIDINE] | 1.48 | 0.96 | <1 | 27.4 | <1 | 45.5 |  |  |  |  |  |  | 
5 | Cn1c(COP(=O)(NCCBr)NCCBr)cnc1[N+](=O)[O-] [EVOFOSFAMIDE] | 0.052 | 20.6 | 396 | 4.4 | 710 | 0.0062 |  |  |  |  |  |  | 
6 | Cc1cc(C)c(/C=C(\C(=O)Nc2ccc(N(CCO)CCO)cc2)c2ccccc2[N+](=O)[O-])[nH]1 |  |  |  |  |  |  |  |  |  |  |  |  | -550
7 | N[C@@H](Cc1ccc(N(CCCl)CCCl)cc1)C(=O)O [MELPHALAN] | 1.22 | 1.81 | 1.5 | 1 | 1.2 | 0.81 |  |  |  |  |  |  | 
